BindingDB's records for doi:10.1021/jm00343a011 (1982)

What was measured:
[1] = target: T1, Malate dehydrogenase, cytoplasmic (Sus scrofa, UniProt P11708); assay: Ability to inhibit cytoplasmic malate dehydrogenase
T1 sequence (P11708 whole entry): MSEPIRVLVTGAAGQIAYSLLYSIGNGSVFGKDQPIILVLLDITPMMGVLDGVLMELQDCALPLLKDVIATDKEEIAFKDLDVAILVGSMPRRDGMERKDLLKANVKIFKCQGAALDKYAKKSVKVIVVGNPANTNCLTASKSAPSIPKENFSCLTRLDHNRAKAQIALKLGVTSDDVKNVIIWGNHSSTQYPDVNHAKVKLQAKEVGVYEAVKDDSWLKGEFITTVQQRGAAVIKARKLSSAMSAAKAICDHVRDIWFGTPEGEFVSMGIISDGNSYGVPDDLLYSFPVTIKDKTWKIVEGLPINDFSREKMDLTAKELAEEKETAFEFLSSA
Summary of the method: (§1)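 Pig heart enzyme (cytoplasmic or mitochondrial form), diluted in 0.05 M Tris pH 7.4 with 1% BSA to give 0.022–0.027 OD/min at 340 nm. Cuvette holds 0.05 M Tris pH 8.4, L-malate, NAD+ and Me2SO ± inhibitor. Equilibrated at 25 °C, then started with enzyme. Five inhibitor concentrations in triplicate; I50 from least-squares dose-response line.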

[2] = target: T2, Malate dehydrogenase, mitochondrial (Sus scrofa, UniProt P00346); assay: Ability to inhibit mitochondrial malate dehydrogenase; summary of the method: as §1
T2 sequence (P00346 whole entry): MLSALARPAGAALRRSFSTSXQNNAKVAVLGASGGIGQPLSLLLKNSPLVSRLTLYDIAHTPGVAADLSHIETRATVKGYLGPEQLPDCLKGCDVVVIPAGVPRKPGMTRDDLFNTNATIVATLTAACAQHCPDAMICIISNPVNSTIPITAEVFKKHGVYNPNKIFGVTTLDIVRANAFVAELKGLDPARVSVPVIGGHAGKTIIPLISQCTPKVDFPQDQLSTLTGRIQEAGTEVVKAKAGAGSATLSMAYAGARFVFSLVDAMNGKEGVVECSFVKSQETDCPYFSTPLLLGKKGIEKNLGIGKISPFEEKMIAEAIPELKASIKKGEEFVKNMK

Compound | IC50 [1] [µM] | IC50 [2] [µM]
O=C(O)c1cnc2cc([N+](=O)[O-])ccc2c1O | 1200 | 1910
O=C(O)c1cnc2cc(OCCOc3ccc(Oc4ccccc4)cc3)ccc2c1O | 81.3 | 2.45
O=C(O)c1cnc2cc(OCCc3ccc4ccccc4c3)ccc2c1O | 72.4 | 2.19
O=C(O)c1cnc2cc(OCc3ccc(F)cc3)ccc2c1O |  | 39.8
O=C(O)c1cnc2cc(OCCc3ccc(Oc4ccccc4)cc3)ccc2c1O | 61.7 | 1.82
O=C(O)c1cnc2cc(OCc3ccc(Br)cc3)ccc2c1O |  | 6.76
O=C(O)c1cnc2cc(O)ccc2c1O | 955 | 490
NC(=O)c1ccc2c(O)c(C(=O)O)cnc2c1 | 603 | 741
O=C(O)c1cnc2cc(OCCOc3ccc4ccccc4c3)ccc2c1O |  | 1.58
O=C(O)c1cnc2cc(OCc3ccc(Oc4ccccc4)cc3)ccc2c1O | 30.9 | 1.48
CS(=O)(=O)c1ccc2c(O)c(C(=O)O)cnc2c1 | 437 | 661
O=C(O)c1cnc2cc(S(=O)(=O)O)ccc2c1O | 3090 | 2140
CC(=O)c1ccc2c(O)c(C(=O)O)cnc2c1 | 912 | 912
O=C(O)c1cnc2cc(OCCc3ccc(Br)cc3)ccc2c1O | 91.2 | 2.51
O=C(O)c1cnc2cc(OCCOc3ccc(Br)cc3)ccc2c1O |  | 5.13
NS(=O)(=O)c1ccc2c(O)c(C(=O)O)cnc2c1 | 692 | 955
O=C(O)c1cnc2cc(OCc3ccc(Cl)c(Cl)c3)ccc2c1O |  | 4.79
O=C(O)c1cnc2cc(Cl)ccc2c1O | 4680 | 3630
O=C(O)c1cnc2cc(OCCOc3ccccc3)ccc2c1O |  | 60.3
O=C(O)c1cnc2cc(OCCOc3ccc(F)cc3)ccc2c1O |  | 18.2
O=C(O)c1cnc2cc(F)ccc2c1O | 11000 | 10500
O=C(O)c1cnc2cc(OCc3cccc4ccccc34)ccc2c1O |  | 13.2
O=C(O)c1cnc2cc(OCCc3ccc(F)cc3)ccc2c1O |  | 14.8
O=C(O)c1cnc2cc(OCc3c(Cl)c(Cl)c(Cl)c(Cl)c3Cl)ccc2c1O |  | 4.79
O=C(O)c1cnc2cc(OCc3ccccc3)ccc2c1O |  | 32.4
O=C(O)c1cnc2cc(OCc3ccc4ccccc4c3)ccc2c1O |  | 4.07
CN(C)c1ccc2c(O)c(C(=O)O)cnc2c1 | 372 | 479
O=C(O)c1ccc2c(O)c(C(=O)O)cnc2c1 | 1290 | 1070
O=C(O)c1cnc2cc(OCCc3ccccc3)ccc2c1O | 155 | 38
